According to ChEMBL document CHEMBL1143725, “Alvaradoins E-N, antitumor and cytotoxic anthracenone C-glycosides from the leaves of Alvaradoa haitiensis” (J Nat Prod, 2007):
pEC50: −log10 of the molar value. Active and inactive are the calls of the source. No cut-off for these calls is given here.

Experiments:
[1] = tested on: P388; test: Antitumor activity in P388 cells xenografted mouse at 0.2 mg/kg body weight, ip for 5 days/week relative to control; format: functional; settings: route intraperitoneal
Procedure, shortened: (§1)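 Mice carried murine P388 lymphocytic leukemia cells implanted intraperitoneally. Treatment was given i.p. daily, 5 days per week. Activity was expressed as % T/C, treated versus control.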

[2] = tested on: P388; test: Antitumor activity in iv dosed mouse implanted with P388 xenografts; format: functional, organism-based
Procedure, shortened: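 This was a P388 murine lymphocytic leukemia model in which both the leukemia cells and the treatment were delivered intravenously.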

[3] = tested on: KB; test: Cytotoxicity against human KB cells; format: functional, cell-based
Procedure, shortened: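 Human oral epidermoid carcinoma (KB) cells were tested following previously established protocols. EC50 values were reported in μM as mean ± SEM from three separate experiments.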

[4] = tested on: P388; test: Antitumor activity in P388 cells xenografted mouse at 0.4 mg/kg body weight, ip for 5 days/week relative to control; format: functional; settings: route intraperitoneal; procedure, shortened: as §1

Row | Structure (SMILES) | pEC50 [3] | other results
1 | CC(=O)O[C@@H]1O[C@@H]([C@H]2c3cccc(O)c3C(=O)c3c(O)cc(C)cc32)[C@H](O)[C@@H](O)[C@H]1O [ALVARADOIN E] | 7.30 | Activity [1]: 125%; Activity [2]: inactive
2 | CC(=O)O[C@H]1O[C@H]([C@@H]2c3cccc(O)c3C(=O)c3c(O)cc(C)cc32)[C@H](O)[C@@H](O)[C@H]1O [ALVARADOIN F] | 7.19 | Activity [4]: 115%; Activity [2]: inactive
3 | CC(=O)O[C@H]1O[C@H]([C@@H]2c3cccc(O)c3C(=O)c3c(O)cc(C)cc32)[C@H](O)[C@@H](OC(=O)C=C(C)C)[C@H]1O [ALVARADOIN G] | 6.19 | –
4 | CC(=O)O[C@@H]1O[C@@H]([C@H]2c3cccc(O)c3C(=O)c3c(O)cc(C)cc32)[C@H](O)[C@@H](OC(=O)C=C(C)C)[C@H]1O [ALVARADOIN H] | 5.97 | –
5 | CC(=O)O[C@H]1O[C@H]([C@@]2(O)c3cccc(O)c3C(=O)c3c(O)cc(C)cc32)[C@H](O)[C@@H](OC(=O)C=C(C)C)[C@H]1O [ALVARADOIN I] | 4.90 | –
6 | CC(=O)O[C@H]1O[C@H]([C@]2(O)c3cccc(O)c3C(=O)c3c(O)cc(C)cc32)[C@H](O)[C@@H](OC(=O)C=C(C)C)[C@H]1O [ALVARADOIN J] | 4.80 | –
7 | CC(C)=CC(=O)O[C@@H]1[C@H](O)[C@@H](O)[C@@H]([C@@H]2c3cccc(O)c3C(=O)c3c(O)cc(C)cc32)O[C@@H]1O [ALVARADOIN K] | 6.57 | –
8 | CC(C)=CC(=O)O[C@@H]1[C@H](O)[C@@H](O)[C@@H]([C@H]2c3cccc(O)c3C(=O)c3c(O)cc(C)cc32)O[C@@H]1O [ALVARADOIN L] | 6.23 | –
9 | CC(C)=CC(=O)O[C@@H]1[C@@H](O)[C@@H]([C@H]2c3cccc(O)c3C(=O)c3c(O)cc(C)cc32)O[C@H](O)[C@@H]1O [ALVARADOIN M] | 6.42 | –
10 | CC(=O)O[C@H]1O[C@H]([C@]2(O)c3cccc(O)c3C(=O)c3c(O)cc(C)cc32)[C@H](O)[C@@H](O)[C@H]1O [ALVARADOIN N] | 5.53 | –
11 | CC[C@@]1(O)C(=O)OCc2c1cc1n(c2=O)Cc2cc3ccccc3nc2-1 [CAMPTOTHECIN] | 8.44 | –
12 | Cc1cc(O)c2c(c1)C(=O)c1cccc(O)c1C2=O [CHRYSOPHANOL] | < 4.70 | –
